Assay results taken from ChEMBL document CHEMBL3352171, “Synthesis and biological evaluation of andrographolide analogues as anti-cancer agents” (Eur J Med Chem, 2014).
The source made the active and inactive calls. No cut-off for these calls is given here.

Experiments:
HEK293 [1] = assay: Increase in p53 expression in p53 deficient HEK293 cells at LC50 level after 48 hrs by Western blot method; assay type: functional, cell-based; details: Homo sapiens
Vero = assay: Cytotoxicity against african green monkey Vero cells after 48 hrs by MTT assay; assay type: cell-based; details: chlorocebus sabaeus
How it was run: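 Cells seeded at 10,000 per well and exposed to increasing compound concentrations for 48 h. After a PBS wash, MTT (2.5 mg/mL) was added for 6 h at 37 °C, then detergent (10% NP-40, 4 mM HCl), and absorbance was read at 570 nm. LC50 is the concentration causing 50% cell death. Values are means of three independent experiments.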

[2] = Induction of DNA adduct formation (unknown origin) using guanosine in presence of glacial acetic acid at 75 degC incubated for 12 hrs by LC-MS method
How it was run: (§1)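 Model reaction of compound with guanosine in glacial acetic acid at 75 °C, heated up to 12 h; adduct sought by TLC and LCMS.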

[3] = Induction of DNA adduct formation (unknown origin) using guanosine in presence of glacial acetic acid at 75 degC incubated for 12 hrs by TLC method; how it was run: as §1
HEK293 [4] = assay: Induction of cell cycle arrest in HEK293 cells assessed as accumulation at G2/M phase at 10 uM after 48 hrs by propidium iodide staining based flow cytometry (reference value: 2.63 +/- 0.7%); assay type: functional, Homo sapiens
[5] = Binding affinity to GC-28 DNA (unknown origin) minor groove by DAPI staining based spectrophotometry
How it was run: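 DAPI–DNA complex fluorescence read at 460 nm emission band; test compound added to the preformed complex and loss of fluorescence followed.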

HEK293 [6] = assay: Induction of cell cycle arrest in HEK293 cells assessed as accumulation at G2/M phase at 20 uM after 48 hrs by propidium iodide staining based flow cytometry (reference value: 2.63 +/- 0.7%); assay type: functional, Homo sapiens
HEK293 [7] = assay: Induction of cell death in HEK293 cells at 15 to 20 uM after 48 hrs by DAPI staining based fluorescence microscopy; assay type: functional; details: Homo sapiens
HEK293 [8] = assay: Induction of apoptosis in HEK293 cells at 5 uM after 48 hrs by propidium iodide staining based flow cytometry (reference value: 24.26 +/- 0.8%); assay type: functional, Homo sapiens
HEK293 [9] = assay: Induction of apoptosis in HEK293 cells at 15 uM after 48 hrs by propidium iodide staining based flow cytometry (reference value: 24.26 +/- 0.8%); assay type: functional, Homo sapiens
HEK293 [10] = assay: Induction of apoptosis in HEK293 cells at 5 to 20 uM after 48 hrs by DAPI staining based fluorescence microscopy; assay type: functional, cell-based; details: Homo sapiens
HEK293 [11] = assay: Increase in PARP cleavage in HEK293 cells at LC50 level after 48 hrs by Western blot method; assay type: functional, cell-based; details: Homo sapiens

C=C1CC[C@@H]2[C@](C)(CO)[C@H](O)CC[C@@]2(C)[C@@H]1C/C=C1/C(=O)OC[C@H]1OC(=O)CI
Activity (HEK293 [1]): inactive
LC50 (Vero): 45 µM
Activity [2]: inactive
Activity [3]: inactive
Activity (HEK293 [4]): 2.74%
Activity [5]: Active
Activity (HEK293 [6]): 0.69%
Activity (HEK293 [7]): Active
Activity (HEK293 [8]): 43.09%
Activity (HEK293 [9]): 78.5%
Activity (HEK293 [10]): Dose-dependent effect
Activity (HEK293 [11]): Active
